Results reported in ChEMBL document CHEMBL3217593, “A Bivalent Ligand Targeting the Putative Mu Opioid Receptor and Chemokine Receptor CCR5 Heterodimers: Binding Affinity versus Functional Activities” (Medchemcomm, 2013).
Calls of active or inactive are those of the source. The rule behind the calls is not given here.

Columns and labels:
[1] = target: T1, C-C chemokine receptor type 5 (Homo sapiens, UniProt P51681); experiment: Antagonist activity at CCR5 in Gqi5 transfected human MOLT4 cells assessed as inhibition of RANTES-stimulated Ca2+ influx preincubated for 15 mins followed by […]; assay type: functional, cell-based, MOLT-4
How it was run: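 CCR5-MOLT-4 cells transfected with chimeric […]. Inhibition of RANTES-stimulated Ca2+ flux was measured. IC50 is the mean ± S.E.M. of three independent experiments.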
Target sequence in this assay (P51681 whole entry): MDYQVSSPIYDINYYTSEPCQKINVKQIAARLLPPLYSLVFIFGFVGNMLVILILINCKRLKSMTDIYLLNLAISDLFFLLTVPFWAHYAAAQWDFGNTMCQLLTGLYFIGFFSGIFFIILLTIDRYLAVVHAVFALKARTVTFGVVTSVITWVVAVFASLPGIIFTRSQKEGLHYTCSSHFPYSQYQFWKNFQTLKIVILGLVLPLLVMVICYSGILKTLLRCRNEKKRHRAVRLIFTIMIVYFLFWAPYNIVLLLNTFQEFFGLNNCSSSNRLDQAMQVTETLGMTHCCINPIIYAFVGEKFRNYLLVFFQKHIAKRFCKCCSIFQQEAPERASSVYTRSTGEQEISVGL

[2] = Cytotoxicity against human astrocytes assessed as cell viability at 100 nM by AOPI staining-based fluorescence assay; settings: astrocyte, 0.1 µM
How it was run: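 Astroglial cell viability after exposure at 100 nM, assessed by dual green/red fluorescence labeling with AOPI.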

[3] = target: T1, C-C chemokine receptor type 5; experiment: Agonist activity at CCR5 in Gqi5 transfected human MOLT4 cells after 15 mins; assay type: cell-based; settings: MOLT-4
How it was run: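 Ca2+ mobilization, agonist mode, in CCR5-MOLT-4 cells transfected with chimeric […]. Intracellular Ca2+ flux was read directly, with no agonist challenge.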
Target sequence in this assay (P51681 whole entry, looked up): as the sequence (P51681 whole entry) above

Mu-type opioid receptor [4] = target: T2, Mu-type opioid receptor (Homo sapiens, UniProt P35372); experiment: Agonist activity at human mu opioid receptor expressed in Gqi5 transfected CHO cells after 15 mins; assay type: cell-based
T2 sequence (P35372 whole entry): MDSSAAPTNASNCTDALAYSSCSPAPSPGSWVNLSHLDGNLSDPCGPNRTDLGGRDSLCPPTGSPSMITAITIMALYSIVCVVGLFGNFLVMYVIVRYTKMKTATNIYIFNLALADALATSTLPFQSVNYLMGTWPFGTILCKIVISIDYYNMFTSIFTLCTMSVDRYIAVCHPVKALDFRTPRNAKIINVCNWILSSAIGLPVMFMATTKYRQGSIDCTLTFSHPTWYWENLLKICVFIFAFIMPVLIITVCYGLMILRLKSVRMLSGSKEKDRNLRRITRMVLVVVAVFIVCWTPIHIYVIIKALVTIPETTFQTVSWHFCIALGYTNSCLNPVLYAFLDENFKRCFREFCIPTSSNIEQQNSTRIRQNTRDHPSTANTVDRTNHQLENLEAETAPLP
How it was run: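 hMOR-expressing CHO cells transfected with chimeric […] were tested for direct Ca2+ mobilization (agonist mode).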

[5] = target: C-C chemokine receptor type 5 (Macaca mulatta, UniProt P61813); experiment: Displacement of [125I]-MIP-1alpha from CCR5 in rhesus monkey Chem-1 cell membranes after 120 mins by liquid scintillation counting analysis
Mu-type opioid receptor [6] = target: T2, Mu-type opioid receptor; experiment: Antagonist activity at human mu opioid receptor expressed in Gqi5 transfected CHO cells assessed as inhibition of DAMGO-stimulated Ca2+ influx preincubated for 15 mins followed by DAMGO challenge; assay type: functional, cell-based
How it was run: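 hMOR-CHO cells transfected with chimeric […]. Inhibition of DAMGO-stimulated Ca2+ flux was measured. IC50 is the mean ± S.E.M. of three independent experiments.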

Mu-type opioid receptor [7] = target: T2, Mu-type opioid receptor; experiment: Displacement of [3H]-naloxone from human mu opioid receptor expressed in CHO cells after 1 hr; assay type: cell-based
How it was run: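 Competitive binding in hMOR-expressing CHO cells with [3H]naloxone as radioligand. Ki is the mean ± S.E.M. of three independent experiments.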

Homo sapiens = species on record: Homo sapiens; experiment: Binding affinity to CCR5/MOR in human astrocytes assessed as inhibition of R5 HIV-1 SF162 infection by measuring Tat protein expression at 1.5 uM preincubated for 30 to 60 mins followed by viral infection measured after 18 hrs by luciferase reporter gene assay; assay type: cell-based
How it was run: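 Human astrocytes infected with R5 HIV-1 SF162. Infectivity was read as relative Tat protein expression by luciferase-based assay at 18 h post-infection. Tested at 1.5 μM after an initial dose-response study. Values are from three independent experiments, compared against uninfected and infected controls.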

[8] = target: CCR5/mu opioid receptor complex (Homo sapiens) (UniProt P51681+P35372); settings: 100 nM
Sequence of CCR5/mu opioid receptor complex (Homo sapiens) (P35372 whole entry, looked up): as the sequence (P35372 whole entry) above
Sequence of CCR5/mu opioid receptor complex (Homo sapiens) (P51681 whole entry, looked up): as the sequence (P51681 whole entry) above

## Cc1nnc(C(C)C)n1C1CC2CCC(C1)N2CC[C@H](NC(=O)C1CCC(F)(F)CC1)c1ccc(NC(=O)OC(C)(C)C)cc1 (some centres undefined)
[1]
  IC50: 1570 nM

## Cc1nnc(C(C)C)n1C1CC2CCC(C1)N2CC[C@H](NC(=O)C1CCC(F)(F)CC1)c1ccc(NC(=O)COCC(=O)NCCCCCCCNC(=O)COCC(=O)N[C@@H]2CC[C@@]3(O)[C@H]4Cc5ccc(O)c6c5[C@@]3(CCN4CC3CC3)[C@H]2O6)cc1 (some centres undefined)
[2]
  Activity: Non-toxic
[3]
  Activity: inactive
Mu-type opioid receptor [4]
  Activity: inactive

## CNC(=O)COCC(=O)NCCCCCCCNC(=O)COCC(=O)Nc1ccc([C@H](CCN2C3CCC2CC(n2c(C)nnc2C(C)C)C3)NC(=O)C2CCC(F)(F)CC2)cc1 (some centres undefined)
[1]
  IC50: 622 nM
[5]
  Ki: 151 nM

## CNC(=O)COCC(=O)NCCCCCCCNC(=O)COCC(=O)N[C@@H]1CC[C@@]2(O)[C@H]3Cc4ccc(O)c5c4[C@@]2(CCN3CC2CC2)[C@H]1O5
Mu-type opioid receptor [6]
  IC50: 37.8 nM
Mu-type opioid receptor [4]
  Activity: inactive
Mu-type opioid receptor [7]
  Ki: 9.2 nM

## Cc1nnc(C(C)C)n1C1CC2CCC(C1)N2CC[C@H](NC(=O)C1CCC(F)(F)CC1)c1ccc(N)cc1 (some centres undefined)
[1]
  IC50: 14.2 nM
[5]
  Ki: 15.3 nM

## CNC(=O)COCC(=O)Nc1ccc([C@H](CCN2C3CCC2CC(n2c(C)nnc2C(C)C)C3)NC(=O)C2CCC(F)(F)CC2)cc1 (some centres undefined)
[1]
  IC50: 7910 nM

## O=C1CC[C@@]2(O)[C@H]3Cc4ccc(O)c5c4[C@@]2(CCN3CC2CC2)[C@H]1O5
Homo sapiens
  inhibition: inactive

## Cc1nnc(C(C)C)n1[C@H]1C[C@H]2CC[C@@H](C1)N2CC[C@H](NC(=O)C1CCC(F)(F)CC1)c1ccccc1
[8]
  inhibition: Active
